How the values were obtained:
Mus musculus [1] = organism: Mus musculus; assay: Tested for the concentration that shows hypothermia as changes in rectal temperature (RT).; type: functional
Cannabinoid receptor 1 = Cannabinoid receptor 1 (Homo sapiens, UniProt P21554); assay: Evaluated for its binding affinity towards Cannabinoid receptor 1 (CB1)
Mus musculus [2] = organism: Mus musculus; assay: Tested for the concentration for antinociception as measured by the tail-flick response (TF).; type: functional
Mus musculus [3] = assay: The compound was tested for the concentration for the inhibition of spontaneous activity (SA) at a dose of 30 mg/kg.; type: functional
Procedure, shortened: (§1)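 Mice, single intravenous tail-vein dose in ethanol:emulphor:saline 1:1:18 at 0.1 mL/10 g. Several measures were taken in the same mouse. SA is % of control activity, and TF is %MPE with a 10-s maximum latency. Effect is expressed as percent of the Δ9-THC maximum (90% for SA, 100% for TF).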

Mus musculus [4] = organism: Mus musculus; assay: Tested for the concentration for the inhibition of spontaneous activity (SA).; type: functional
Mus musculus [5] = organism: Mus musculus; assay: Tested for the concentration that shows ring immobility (RI).; type: functional
Mus musculus [6] = assay: The compound was tested for the concentration that shows hypothermia as changes in rectal temperature (RT) at a dose of 30 mg/kg.; type: functional
Procedure, shortened: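 Mice, single intravenous tail-vein dose in ethanol:emulphor:saline 1:1:18 at 0.1 mL/10 g. Rectal temperature change (Δ°C) was measured in the same mouse as the other behavioural measures.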

Mus musculus [7] = assay: The compound was tested for the concentration for antinociception as measured by the tail-flick response (TF) at a dose of 30 mg/kg.; type: functional; procedure, shortened: as §1
Mus musculus [8] = assay: The compound was tested for the concentration for the inhibition of spontaneous activity (SA) at a dose of 100 mg/kg.; type: functional; procedure, shortened: as §1
Mus musculus [9] = assay: The compound was tested for the concentration for antinociception as measured by the tail-flick response (TF) at a dose of 60 mg/kg.; type: functional; procedure, shortened: as §1

Sequence of Cannabinoid receptor 1 (P21554 whole entry): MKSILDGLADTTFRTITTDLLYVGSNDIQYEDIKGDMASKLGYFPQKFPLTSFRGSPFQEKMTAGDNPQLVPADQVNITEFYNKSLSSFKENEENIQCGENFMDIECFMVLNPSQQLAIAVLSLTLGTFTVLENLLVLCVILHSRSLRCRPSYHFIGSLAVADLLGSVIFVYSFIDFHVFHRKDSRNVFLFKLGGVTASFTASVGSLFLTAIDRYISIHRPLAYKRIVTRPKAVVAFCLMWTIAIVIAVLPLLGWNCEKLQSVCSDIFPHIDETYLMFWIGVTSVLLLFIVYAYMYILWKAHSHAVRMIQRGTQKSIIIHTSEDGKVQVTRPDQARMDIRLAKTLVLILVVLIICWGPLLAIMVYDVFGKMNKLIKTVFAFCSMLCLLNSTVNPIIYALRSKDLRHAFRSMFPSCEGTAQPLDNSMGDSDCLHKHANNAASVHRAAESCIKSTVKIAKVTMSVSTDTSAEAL

Structure (SMILES) | ED50 (Mus musculus [1]) [mg/kg] | Ki (Cannabinoid receptor 1) [nM] | ED50 (Mus musculus [2]) [mg/kg] | inhibition in vivo at 30 mg/kg (Mus musculus [3]) [%] | ED50 (Mus musculus [4]) [mg/kg] | ED50 (Mus musculus [5]) [mg/kg] | inhibition in vivo at 30 mg/kg (Mus musculus [6]) [%] | inhibition in vivo at 30 mg/kg (Mus musculus [7]) [%] | inhibition in vivo at 100 mg/kg (Mus musculus [8]) [%] | inhibition in vivo at 60 mg/kg (Mus musculus [9]) [%]
CC1=CC[C@@H]2[C@@H](C1)c1c(O)cc(C(C)(C)CCCCC(=O)Nc3ccc(Cl)cc3Cl)cc1OC2(C)C | 3.7 | 18 | 14 | 27 |  |  |  |  |  | 
CCCCCc1cc(O)c2c(c1)OC(C)(C)[C@@H]1CCC(C)=C[C@@H]21 [DRONABINOL] | 1.4 |  | 1.4 |  | 1 | 1.5 |  |  |  | 
CC1=CC[C@@H]2[C@@H](C1)c1c(O)cc(C(C)(C)CCCCC#N)cc1OC2(C)C | 0.19 | 0.36 | 0.0047 |  | 0.007 | 0.095 |  |  |  | 
CC1=CC[C@@H]2[C@@H](C1)c1c(O)cc(C(C)(C)CCCCOc3ccc(C#N)cc3)cc1OC2(C)C | 4.24 | 3 | 1.15 |  | 0.1 |  |  |  |  | 
CC1=CC[C@@H]2[C@@H](C1)c1c(O)cc(C(C)(C)CCCCC(=O)N(C)C)cc1OC2(C)C | 0.12 | 0.86 | 0.031 |  | 0.0015 |  |  |  |  | 
CC1=CC[C@@H]2[C@@H](C1)c1c(O)cc(C(C)(C)CCCCC(=O)Nc3ccc(S(N)(=O)=O)cc3)cc1OC2(C)C | 1.7 | 19 | 3.2 |  | 2.03 |  |  |  |  | 
CCN(CC)C(=O)CCCCC(C)(C)c1cc(O)c2c(c1)OC(C)(C)[C@@H]1CC=C(C)C[C@@H]21 | 0.4 | 13 | 0.1 |  | 0.09 |  |  |  |  | 
CC1=CC[C@@H]2[C@@H](C1)c1c(O)cc(C(C)(C)CCCCC(=O)NN3CCCCC3)cc1OC2(C)C | 0.17 | 1.2 | 0.16 |  | 0.04 |  |  |  |  | 
CC1=CC[C@@H]2[C@@H](C1)c1c(O)cc(C(C)(C)CCCC(O)C#N)cc1OC2(C)C (stereo not given in full) | 1.5 | 13 | 0.11 |  | 0.52 | 1.07 |  |  |  | 
CC1=CC[C@@H]2[C@@H](C1)c1c(O)cc(C(C)(C)CCCCC(=O)Nc3ccc(Cl)cc3)cc1OC2(C)C |  | 187 |  | 39 |  |  | -1.6 | 15 |  | 
CC1=CC[C@@H]2[C@@H](C1)c1c(O)cc(C(C)(C)CCCCCC#N)cc1OC2(C)C | 0.005 | 0.6 | 0.01 |  | 0.006 |  |  |  |  | 
CC1=CC[C@@H]2[C@@H](C1)c1c(O)cc(C(C)(C)CCCCC(C#N)c3ccccc3)cc1OC2(C)C (stereo not given in full) | 4.2 | 9.2 | 1.4 |  | 6.51 | 5.05 |  |  |  | 
CC1=CC[C@@H]2[C@@H](C1)c1c(O)cc(C(C)(C)CCCCC(=O)NCCc3ccc(S(N)(=O)=O)cc3)cc1OC2(C)C | > 100 | 29 | > 100 |  |  | > 100 |  |  | 60 | 
CC1=CC[C@@H]2[C@@H](C1)c1c(O)cc(C(C)(C)CCCCC(=O)NCc3ccc(S(N)(=O)=O)cc3)cc1OC2(C)C | 37 | 60 |  |  | 31 |  |  |  |  | 60
CCCCCCC(C)(C)c1cc(O)c2c(c1)OC(C)(C)[C@@H]1CC=C(C)C[C@@H]21 | 0.04 | 0.77 | 0.04 |  | 0.07 | 0.05 |  |  |  | 
